Hits are enriched below; roughly 12% of the tested compounds scored in any of these assays.
RAM inhibit = blocks the yeast RAM network; S. cerevisiae dse1pr::URA3 reporter, 5-FOA growth OD615, 2 d; analog-sensitive cbk1-as2 kinase mutant strain; AID 868; actives 1.8% (n = 190,000); inhibition, % at 50 µM;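 active = inhibition above a set limit, 3 SD over mean compound inhibition, cut at about 8.4% in these data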;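 also: 0% = DMSO-only wells with no growth and 100% = 10 µM 1-NA-PP1 full growth; inhibition rescues growth on 5-FOA so higher OD means more RAM inhibition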
Lmaj promast = inhibitors of Leishmania major promastigote growth | Leishmania major promastigotes, resazurin fluorescence viability | inhibition, % at 10 µM | actives 9% (n = 200,000); in the data active = inhibition above about 50%;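 also: promastigotes grown with compound for 44 hours at 28 °C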
WT yeast gro inh = growth inhibition of WT yeast, mitochondrial fusion screen; mitochondrial fusion phenotypic screen, WT strain; inhibition, % at 10 µM; actives 2.1% (n = 190,000); in the data active = inhibition above about 58%; tested in S. cerevisiae
ABCB1 block = blocks JC-1 efflux by human ABCB1 transporter. P08183. CCRF-Adr cells, flow cytometry. inhibition, % at 6.6 µM. actives 0.067% (n = 190,000); in the data active = inhibition above about 40%;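 also: 0% = vehicle and 100% = reference inhibitor; higher value means more JC-1 retained so stronger ABCB1 efflux block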
ABCG2 inh = blocks JC-1 efflux by human ABCG2 transporter; Q9UNQ0; IgMXP3 cells, flow cytometry; inhibition, % at 6.6 µM; actives 0.1% (n = 190,000); AID 1325;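 active = inhibition above 80%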;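 also: 0% = DMSO and 100% = nicardipine control wells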
Target sequence (Q9UNQ0 whole entry, looked up): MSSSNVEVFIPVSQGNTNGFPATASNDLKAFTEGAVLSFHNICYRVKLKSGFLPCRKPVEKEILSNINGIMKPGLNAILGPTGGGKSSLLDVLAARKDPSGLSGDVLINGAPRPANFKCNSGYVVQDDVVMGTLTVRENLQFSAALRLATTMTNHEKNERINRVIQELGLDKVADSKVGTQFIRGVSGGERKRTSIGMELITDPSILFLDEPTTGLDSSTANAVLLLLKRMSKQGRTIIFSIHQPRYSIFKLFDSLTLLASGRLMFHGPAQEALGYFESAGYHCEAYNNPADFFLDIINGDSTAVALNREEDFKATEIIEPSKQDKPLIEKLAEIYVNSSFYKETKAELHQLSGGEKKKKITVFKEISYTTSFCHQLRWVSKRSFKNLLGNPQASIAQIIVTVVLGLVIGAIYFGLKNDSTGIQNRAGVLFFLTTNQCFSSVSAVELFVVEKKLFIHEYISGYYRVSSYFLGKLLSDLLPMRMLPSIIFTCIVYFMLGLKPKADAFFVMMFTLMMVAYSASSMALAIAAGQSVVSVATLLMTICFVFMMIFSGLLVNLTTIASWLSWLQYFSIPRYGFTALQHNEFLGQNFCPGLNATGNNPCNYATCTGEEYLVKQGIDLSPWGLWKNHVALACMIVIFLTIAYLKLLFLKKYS
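Assay system – ABCG2 IgMXP3 and barcoded ABCB1 CCRF-Adr cell mix · Input – 3 million cells/mL in well · Reagent – JC-1 fluorescent substrate · Compound – single test compound dose, 6.6 µM final · Timing – 10 min exposure at 25 °C with rotation, no wash · Detection – flow cytometry of retained JC-1 fluorescence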
Lmaj promast 1uM = blocks Leishmania major promastigote growth at 1 uM, repeat screen. shares compounds with Lmaj promast. L. major promastigote growth, resazurin fluorescence, 48 h. inhibition, % at 1 µM. actives 13% (n = 1,100). AID 1258;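 active = inhibition above about 50% in both repeat tests, limit read from the data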
Numbers without * were called inactive; . = no result shown.

SMILES	RAM inhibit	Lmaj promast	WT yeast gro inh	ABCB1 block	ABCG2 inh	Lmaj promast 1uM
CC(=O)NCCNc1ccc([N+](=O)[O-])cn1	-0.9	62.0*	1.0	2.6	13.4	-16.3
CCC(CC)C(=O)Nc1cc(Cl)ccc1C	2.3	5.9	-8.3	0.2	3.0	.
CCOC(=O)c1cnc(SC)nc1Sc1ccccc1	-0.3	-4.6	23.6	-0.3	29.1	.
O=[N+]([O-])c1ccc(O)c(/C=N/Nc2nn[nH]n2)c1	-1.6	-10.9	14.0	0.7	3.4	.
CN1CCN(C(CNS(=O)(=O)c2ccc(F)cc2)c2cccnc2)CC1 (stereo not drawn)	0.7	-5.2	-5.8	0.2	5.3	.
Nc1ccc(Nc2ccccc2N)cc1	7.8	98.8*	36.5	8.7	39.5	-0.2
Clc1ccc(-c2nc3cnccn3c2Nc2ccc3c(c2)OCO3)cc1	0.7	30.3	21.5	1.1	3.2	.
Oc1ccc(Cl)cc1C1=NCCNC(C(F)(F)C(F)F)=C1	0.4	76.0*	3.6	-0.7	16.6	-18.4
O=c1c2c(ncn2C2CCCC2)n(Cc2ccccc2)c(=O)n1CCOc1ccccc1	5.9	3.9	30.7	5.4	55.2	.
COc1ccc(C(CC(=O)O)NC(C)=O)cc1OC (stereo not drawn)	1.9	-1.1	-4.4	0.9	7.0	.
Cc1cccc2cc(-c3ccccc3)c(-c3ccccc3)c[n+]12	-0.7	100.1*	72.2*	-0.5	-2.7	30.0
CC(C)(C)Nc1nc(Cl)nc(NC(C)(C)C)n1	2.4	21.1	-11.9	0.5	13.4	.
O=C(N/N=C/c1ccco1)c1cc([N+](=O)[O-])cc([N+](=O)[O-])c1	0.0	97.4*	5.2	0.8	12.2	16.0
O=C(O)CCC(=O)N1CC=C(c2ccccc2)CC1	-1.0	63.3*	-6.4	-0.4	0.6	-6.7
O=C(CCN1CCC(c2ccccc2)C1)c1ccccc1 (stereo not drawn)	1.1	47.9	-0.3	0.4	2.2	.
OCCOCCN1CCN(C(=S)Nc2ccccc2)CC1	0.6	-2.0	-13.8	0.1	0.9	.
CCNc1nc(NCC)nc(N/N=C/c2ccc(N(C)C)cc2)n1	-0.4	19.1	-1.8	-0.5	-0.4	.
Cc1cc(C(=O)NCCC(c2ccccc2)c2ccccc2)c(C)o1	5.0	37.9	-7.8	1.8	10.7	.
C/C(=N/NC(=O)c1ccoc1C)c1cccc(NC(=O)C2CC2)c1	0.1	17.0	9.0	0.3	21.6	.
CC(C(=O)Nc1ccc2c(c1)OCCO2)N(C)Cc1c(F)cccc1Cl (stereo not drawn)	-0.5	11.2	55.6	2.9	22.8	.
Cc1nc2ccccc2cc1C(=O)N/N=C/c1ccco1	0.1	70.0*	-10.1	0.3	5.0	-3.6
Cc1ccc(-c2cc(-c3ccc(F)cc3)c(C#N)c(N)n2)o1	1.8	60.2*	0.0	-0.3	14.7	-15.1
Cc1ccccc1OCC(=O)N(Cc1nc(-c2ccccc2)no1)C(C)C	5.8	-2.7	10.2	0.8	3.0	.
COc1cccc(C(=O)NCC(=O)OCc2ccc(F)cc2Cl)c1	0.3	-8.1	-16.6	1.1	8.4	.
CC(=O)N1CCN(C(=O)COc2ccccc2C(=O)Nc2ccccc2)CC1	1.6	-4.8	5.6	1.7	13.2	.
SMILES	RAM inhibit	Lmaj promast	WT yeast gro inh	ABCB1 block	ABCG2 inh	Lmaj promast 1uM
CCOC(=O)c1c(O)c(Cl)c(C)[nH]c1=O	1.6	-6.0	-50.9	0.1	-0.8	.
OCCN1CCN(C(=S)c2ccc(Br)cc2)CC1	0.0	68.1*	.	0.1	1.4	-1.6
Cn1c(SC2=CS(=O)(=O)c3ccccc32)nc2ccccc21	2.7	98.6*	-19.3	0.7	4.7	15.4
N/C(=N\OC(=O)CCC1CCCCC1)c1ccc([N+](=O)[O-])cc1	2.2	75.7*	0.9	0.5	2.4	1.2
O=C(COc1ccccc1F)NC1CCN(Cc2ccccc2)CC1	0.1	90.7*	27.2	-0.2	-0.8	71.6*
O=C(CN(Cc1ccccc1)S(=O)(=O)c1ccc(F)cc1)NCCC1=CCCCC1	5.3	2.4	-5.1	3.5	13.0	.
COC(=O)CNc1nc(-c2ccccc2F)nc2ccccc12	-0.4	59.0*	72.1	0.5	3.6	56.0*
COc1ccc(NC(=O)COC(=O)c2cc(SC)ccc2Cl)c(OC)c1	6.2	-3.7	7.9	1.8	13.1	.
C#CCSc1nsc(SCC#C)c1C#N	5.4	94.4*	3.7	-0.4	-0.6	-14.1
COCCNC(=S)NC12CC3CC(CC(C3)C1)C2	-0.3	52.9*	32.0	0.1	0.1	0.0
Cc1ccc(-n2nc3ccc(N)cc3n2)cc1	3.0	83.7*	18.9	0.0	0.7	-16.2
Cc1ccc(C(c2nnnn2C(C)(C)C)N(Cc2ccco2)Cc2cccs2)cc1 (stereo not drawn)	6.7	19.4	13.8	8.1	45.5	.
CC(C)(C)C1CCC2(CC1)Nc1cccc3cccc(c13)N2	8.9*	100.1*	18.4	-0.3	-0.4	63.7*
CCCCNC(=O)NCc1cnn(C)c1C	0.3	-3.6	8.0	2.0	6.5	.
Cc1cc(Nc2ccc(N3CCC(C)CC3)cc2)n2ncnc2n1	2.6	7.4	8.3	0.1	0.6	.
COCCNc1nc2nonc2nc1N(C)Cc1cccc2cnccc12	-0.8	1.4	-12.9	0.9	8.1	.
COc1ccc(OCC(=O)Nc2cccc(C(=O)Nc3ccccc3C(=O)O)c2)cc1	2.9	38.6	-8.5	-0.5	-2.9	.
CN(CCOC(=O)c1ccc2c(c1)OCO2)C(C)(C)C	1.6	-4.0	-6.4	-0.2	0.2	.
Brc1ccc2ncnc(NCc3ccccc3)c2c1	0.0	46.2	.	-0.1	-0.1	.
Oc1c(C=NCc2ccccc2)sc2ccccc12	-0.8	56.4*	-6.2	0.0	1.0	-9.2
Cc1cccc(C(=O)N[C@H](C(=O)Nc2cc(S(=O)(=O)N3CCCCC3)ccc2C)C(C)C)c1	5.3	-1.2	-3.9	2.3	12.4	.
COc1ccc(C(=O)NCC2OCCc3ccccc32)c(O)c1 (stereo not drawn)	-0.3	52.8*	37.2	0.3	3.2	-6.0
COc1ccc(OC)c(C(c2nnnn2C2CCCC2)N2CCc3ccccc3C2)c1 (stereo not drawn)	-0.1	88.0*	33.4	8.6	26.8	4.4
COc1cc2ncnc(Nc3cccc(Cl)c3)c2cc1OC	.	.	-1.7	.	7.3	.
COc1ccc(-c2nc(-c3ccncc3)no2)cc1OC	1.1	-3.0	26.3	0.7	5.0	.
O=C(NNc1ccccc1)C(=O)NNS(=O)(=O)c1ccc([N+](=O)[O-])cc1	1.1	89.3*	44.2	0.1	-0.1	11.2
